According to ChEMBL document CHEMBL2157866, “Virtual screening and computational optimization for the discovery of covalent prolyl oligopeptidase inhibitors with activity in human cells” (J Med Chem, 2012):

How the values were obtained:
[1] = substrate: Cc1cc(=O)oc2cc(NC(=O)[C@@H]3CCCN3C(=O)CNC(=O)OCc3ccccc3)ccc12; experiment: Activity of human recombinant POP incubated for 30 mins by fluorimetric assay
How it was run: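 Recombinant human POP/PREP stock diluted in PBS containing 1 mg/mL BSA. Increasing Z-Gly-Pro-AMC concentrations added; fluorescence (ex/em 360/460 nm) followed for 30 min at 37 °C. KM determined graphically from a double-reciprocal Michaelis–Menten plot.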

[2] = substrate: Cc1cc(=O)oc2cc(NC(=O)[C@@H]3CCCN3C(=O)CNC(=O)OCc3ccccc3)ccc12; experiment: Activity of POP in human HCEC cell extracts incubated for 30 mins by fluorimetric assay
How it was run: (§1)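 Confluent cell monolayers lysed in PBS with 0.1% Triton X-100. Increasing Z-Gly-Pro-AMC concentrations added; fluorescence increase (ex/em 360/460 nm) recorded for 30 min at 37 °C. KM read graphically from a double-reciprocal Michaelis–Menten plot.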

[3] = substrate: Cc1cc(=O)oc2cc(NC(=O)[C@@H]3CCCN3C(=O)CNC(=O)OCc3ccccc3)ccc12; experiment: Activity of POP in human LN18 cell extracts incubated for 30 mins by fluorimetric assay; how it was run: as §1
[4] = substrate: Cc1cc(=O)oc2cc(NC(=O)[C@@H]3CCCN3C(=O)CNC(=O)OCc3ccccc3)ccc12; experiment: Activity of POP in human LN229 cell extracts incubated for 30 mins by fluorimetric assay; how it was run: as §1
[5] = substrate: Cc1cc(=O)oc2cc(NC(=O)[C@@H]3CCCN3C(=O)CNC(=O)OCc3ccccc3)ccc12; experiment: Activity of POP in human LNZ308 cell extracts incubated for 30 mins by fluorimetric assay; how it was run: as §1

B1: Prolyl endopeptidase (Homo sapiens), P48147 (protein)
chain: MLSLQYPDVYRDETAVQDYHGHKICDPYAWLEDPDSEQTKAFVEAQNKITVPFLEQCPIRGLYKERMTELYDYPKYSCHFKKGKRYFYFYNTGLQNQRVLYVQDSLEGEARVFLDPNILSDDGTVALRGYAFSEDGEYFAYGLSASGSDWVTIKFMKVDGAKELPDVLERVKFSCMAWTHDGKGMFYNSYPQQDGKSDGTETSTNLHQKLYYHVLGTDQSEDILCAEFPDEPKWMGGAELSDDGRYVLLSIREGCDPVNRLWYCDLQQESSGIAGILKWVKLIDNFEGEYDYVTNEGTVFTFKTNRQSPNYRVINIDFRDPEESKWKVLVPEHEKDVLEWIACVRSNFLVLCYLHDVKNILQLHDLTTGALLKTFPLDVGSIVGYSGQKKDTEIFYQFTSFLSPGIIYHCDLTKEELEPRVFREVTVKGIDASDYQTVQIFYPSKDGTKIPMFIVHKKGIKLDGSHPAFLYGYGGFNISITPNYSVSRLIFVRHMGGILAVANIRGGGEYGETWHKGGILANKQNCFDDFQCAAEYLIKEGYTSPKRLTINGGSNGGLLVAACANQRPDLFGCVIAQVGVMDMLKFHKYTIGHAWTTDYGCSDSKQHFEWLVKYSPLHNVKLPEADDIQYPSMLLLTADHDDRVVPLHSLKFIATLQYIVGRSRKQSNPLLIHVDTKAGHGAGKPTAKVIEEVSDMFAFIARCLNVDWIP
Km [1]: 8.5 µM | Km [2]: 7 µM | Km [3]: 8.5 µM | Km [4]: 6.7 µM | Km [5]: 8.1 µM
